Test results as given in ChEMBL document CHEMBL1275282, “Synthesis, characterization, oxidative degradation, antibacterial activity and acetylcholinesterase/butyrylcholinesterase inhibitory effects of some new phosphorus(V) hydrazides” (Eur J Med Chem, 2010).

What was measured:
Escherichia coli [1] = assay: Antibacterial activity against Escherichia coli at 5 mg/ml after 20-24 hrs by filter paper disc method.; type: functional; conditions: read-out: DIZ
In short: (§1)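 Filter paper disc diffusion on nutrient agar, with nutrient-agar cultures as inocula. 6.5 mm paper discs were saturated with test solutions at 5 or 10 mg ml-1, with chloramphenicol at the same levels as reference. Plates were incubated at 37 ± 1 °C for 20–24 h. The growth-inhibition zone diameter was measured, and three diameters were averaged per sample.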

Escherichia coli [2] = assay: Antibacterial activity against Escherichia coli at 10 mg/ml after 20-24 hrs by filter paper disc method; type: functional; conditions: read-out: DIZ; in short: as §1
Klebsiella pneumoniae [3] = assay: Antibacterial activity against Klebsiella pneumoniae at 5 mg/ml after 20-24 hrs by filter paper disc method; type: functional; conditions: read-out: DIZ; in short: as §1
Klebsiella pneumoniae [4] = assay: Antibacterial activity against Klebsiella pneumoniae at 10 mg/ml after 20-24 hrs by filter paper disc method; type: functional; conditions: read-out: DIZ; in short: as §1
Bacillus cereus [5] = assay: Antibacterial activity against Bacillus cereus at 5 mg/ml after 20-24 hrs by filter paper disc method; type: functional; conditions: read-out: DIZ; in short: as §1
Bacillus cereus [6] = assay: Antibacterial activity against Bacillus cereus at 10 mg/ml after 20-24 hrs by filter paper disc method; type: functional; conditions: read-out: DIZ; in short: as §1
Bacillus subtilis [7] = assay: Antibacterial activity against Bacillus subtilis at 5 mg/ml after 20-24 hrs by filter paper disc method; type: functional; conditions: read-out: DIZ; in short: as §1
Bacillus subtilis [8] = assay: Antibacterial activity against Bacillus subtilis at 10 mg/ml after 20-24 hrs by filter paper disc method; type: functional; conditions: read-out: DIZ; in short: as §1
Staphylococcus aureus [9] = assay: Antibacterial activity against Staphylococcus aureus at 5 mg/ml after 20-24 hrs by filter paper disc method; type: functional; conditions: read-out: DIZ; in short: as §1
Staphylococcus aureus [10] = assay: Antibacterial activity against Staphylococcus aureus at 10 mg/ml after 20-24 hrs by filter paper disc method; type: functional; conditions: read-out: DIZ; in short: as §1
Pseudomonas aeruginosa [11] = assay: Antibacterial activity against Pseudomonas aeruginosa at 5 mg/ml after 20-24 hrs by filter paper disc method.; type: functional; conditions: read-out: DIZ; in short: as §1
Pseudomonas aeruginosa [12] = assay: Antibacterial activity against Pseudomonas aeruginosa at 10 mg/ml after 20-24 hrs by filter paper disc method.; type: functional; conditions: read-out: DIZ; in short: as §1
Acetylcholinesterase = Acetylcholinesterase (Homo sapiens, UniProt P22303); assay: Inhibition of human AChE by Ellman method
Sequence of Acetylcholinesterase (P22303 whole entry): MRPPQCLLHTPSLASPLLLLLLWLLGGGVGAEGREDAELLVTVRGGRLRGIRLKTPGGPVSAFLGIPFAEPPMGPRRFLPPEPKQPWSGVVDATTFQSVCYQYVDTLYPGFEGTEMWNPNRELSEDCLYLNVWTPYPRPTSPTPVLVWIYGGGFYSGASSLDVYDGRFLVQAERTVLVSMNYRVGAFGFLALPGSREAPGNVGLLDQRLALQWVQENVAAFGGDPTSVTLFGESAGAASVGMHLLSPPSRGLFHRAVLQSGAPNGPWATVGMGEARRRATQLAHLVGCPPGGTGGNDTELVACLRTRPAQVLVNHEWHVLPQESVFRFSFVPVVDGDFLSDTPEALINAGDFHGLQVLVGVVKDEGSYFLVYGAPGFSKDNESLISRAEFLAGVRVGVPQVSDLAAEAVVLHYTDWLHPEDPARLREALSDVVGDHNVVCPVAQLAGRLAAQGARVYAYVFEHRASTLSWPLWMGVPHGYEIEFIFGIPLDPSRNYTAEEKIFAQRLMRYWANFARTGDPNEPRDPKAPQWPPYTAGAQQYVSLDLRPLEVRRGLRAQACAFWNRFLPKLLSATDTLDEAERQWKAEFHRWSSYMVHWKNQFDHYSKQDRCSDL

[13] = Lipophilicity, log P of the compound; type: physicochemical; conditions: octanol/water
Cholinesterase = Cholinesterase (Homo sapiens, UniProt P06276); assay: Inhibition of human BChE by Ellman method
Sequence of Cholinesterase (P06276 whole entry): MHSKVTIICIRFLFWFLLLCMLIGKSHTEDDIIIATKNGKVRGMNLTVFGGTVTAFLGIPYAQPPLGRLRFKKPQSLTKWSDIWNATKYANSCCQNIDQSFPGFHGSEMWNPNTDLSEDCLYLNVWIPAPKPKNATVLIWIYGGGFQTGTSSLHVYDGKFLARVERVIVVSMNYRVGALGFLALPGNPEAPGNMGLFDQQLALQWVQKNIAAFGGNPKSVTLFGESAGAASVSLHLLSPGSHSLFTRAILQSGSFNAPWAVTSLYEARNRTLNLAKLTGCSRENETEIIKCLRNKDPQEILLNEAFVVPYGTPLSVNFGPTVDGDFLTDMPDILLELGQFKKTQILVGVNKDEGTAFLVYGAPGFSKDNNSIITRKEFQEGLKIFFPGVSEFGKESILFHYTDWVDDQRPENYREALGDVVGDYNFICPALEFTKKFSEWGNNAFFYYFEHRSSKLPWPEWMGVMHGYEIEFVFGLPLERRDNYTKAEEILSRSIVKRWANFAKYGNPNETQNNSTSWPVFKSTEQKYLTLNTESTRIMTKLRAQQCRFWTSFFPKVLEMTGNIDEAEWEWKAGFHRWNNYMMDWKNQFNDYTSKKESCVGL
In short: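 BChE activity was run as in the Ellman AChE format: thiocholine released from butyrylthiocholine was read with DTNB. Lyophilised enzyme was diluted in 100 mM phosphate buffer, pH 8. IC50 was taken from a plot of VI/V0 against log[I].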

Structure (SMILES) | zone of inhibition at 5000 µg/mL (Escherichia coli [1]) [mm] | zone of inhibition at 10000 µg/mL (Escherichia coli [2]) [mm] | zone of inhibition at 5000 µg/mL (Klebsiella pneumoniae [3]) [mm] | zone of inhibition at 10000 µg/mL (Klebsiella pneumoniae [4]) [mm] | zone of inhibition at 5000 µg/mL (Bacillus cereus [5]) [mm] | zone of inhibition at 10000 µg/mL (Bacillus cereus [6]) [mm] | zone of inhibition at 5000 µg/mL (Bacillus subtilis [7]) [mm] | zone of inhibition at 10000 µg/mL (Bacillus subtilis [8]) [mm] | zone of inhibition at 5000 µg/mL (Staphylococcus aureus [9]) [mm] | zone of inhibition at 10000 µg/mL (Staphylococcus aureus [10]) [mm] | zone of inhibition at 5000 µg/mL (Pseudomonas aeruginosa [11]) [mm] | zone of inhibition at 10000 µg/mL (Pseudomonas aeruginosa [12]) [mm] | IC50 (Acetylcholinesterase) [µM] | logP [13] | IC50 (Cholinesterase) [µM]
O=P(NN1CCCCC1)(NN1CCCCC1)Oc1ccccc1 | 7 | 15 | 5 | 15 | 5 | 14 | 6 | 13 | 11 | 17 | – | – | – | – | –
O=P(O)(NN1CCCCC1)Oc1ccccc1 | 7 | 11 | – | – | – | – | 7 | 15 | – | 8 | 5 | 10 | 5490 | 1.29 | 1580
O=P(NN1CCOCC1)(NN1CCOCC1)Oc1ccccc1Cl | 7 | 10 | – | – | 7 | 10 | – | – | – | – | – | – | – | – | –
O=C(NP(=O)(NN1CCOCC1)NN1CCOCC1)c1ccc(Cl)cc1 | 6 | 13 | – | – | – | 8 | 5 | 12 | – | – | – | – | – | – | –
O=P(NN1CCOCC1)(NN1CCOCC1)c1ccccc1 | – | – | – | – | – | – | – | – | – | – | – | – | – | -1.12 | 2450
COc1ccc(C(=O)NP(=O)(NN2CCOCC2)NN2CCOCC2)cc1 | – | 7 | – | – | – | 7 | 7 | 13 | – | – | – | – | – | – | –
Cc1ccc(OP(=O)(NN2CCOCC2)NN2CCOCC2)cc1 | 6 | 11 | 7 | 14 | – | – | 8 | 18 | 10 | 13 | – | – | – | – | –
O=C(NP(=O)(NN1CCCCC1)NN1CCCCC1)c1ccccc1 | – | – | – | – | – | – | 9 | 19 | – | 7 | – | – | 1950 | 1.35 | 430
O=P(NN1CCOCC1)(NN1CCOCC1)Oc1ccccc1 | – | – | – | – | – | – | – | – | – | – | – | – | 9550 | -0.54 | 1620
O=C(NP(=O)(NN1CCOCC1)NN1CCOCC1)c1ccccc1 | 6 | 11 | – | – | – | – | 7 | 13 | – | 8 | – | – | 18600 | -0.78 | 2140
O=C(N[C@H](CO)[C@H](O)c1ccc([N+](=O)[O-])cc1)C(Cl)Cl [CHLORAMPHENICOL] | 13 | 17 | 11 | 15 | 12 | 15 | 14 | 17 | 17 | 22 | – | 7 | – | – | –
